The target of assay [1] is T1, Prostaglandin G/H synthase 1 (Ovis aries) (UniProt P05979).
T1 sequence (whole entry): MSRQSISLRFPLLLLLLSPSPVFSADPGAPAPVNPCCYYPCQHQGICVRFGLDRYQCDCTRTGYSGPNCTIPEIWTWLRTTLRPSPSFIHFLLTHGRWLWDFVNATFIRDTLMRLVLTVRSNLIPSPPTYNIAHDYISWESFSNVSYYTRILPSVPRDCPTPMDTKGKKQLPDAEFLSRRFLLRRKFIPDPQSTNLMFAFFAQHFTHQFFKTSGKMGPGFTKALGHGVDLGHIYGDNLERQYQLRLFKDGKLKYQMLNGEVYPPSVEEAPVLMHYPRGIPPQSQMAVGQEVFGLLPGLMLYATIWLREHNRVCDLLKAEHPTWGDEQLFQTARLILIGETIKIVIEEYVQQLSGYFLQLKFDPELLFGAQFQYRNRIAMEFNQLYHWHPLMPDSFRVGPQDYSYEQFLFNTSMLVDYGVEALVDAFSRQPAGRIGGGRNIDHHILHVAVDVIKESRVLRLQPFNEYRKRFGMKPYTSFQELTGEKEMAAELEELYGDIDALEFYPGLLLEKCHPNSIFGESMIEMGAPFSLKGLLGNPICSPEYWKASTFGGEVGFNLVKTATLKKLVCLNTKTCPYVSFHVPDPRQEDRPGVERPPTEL
Briefly: Inhibition of ovine COX1 at 100 uM. The method, boiled down:
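Colorimetric ovine COX inhibitor screening kit, run per the supplier's protocol. […] Each experiment was run at least twice and the mean was reported.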

Assay [2] has as its system Rattus norvegicus. Description: Effect on gastric damage in rat assessed as induction of gastric ulcer at 30 mg/kg, po after 5 hrs. It counts as functional, organism-based. Also noted: dose 30 mg/kg. The settings on record: Stomach. In a few lines: (§1)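 Male rats, 170–200 g, given a single oral dose in 0.5% CMC vehicle (n = 3–5 per group). Ulcer lengths were measured in millimetres and summed to give an overall gastric damage score per rat. Data are means with SEM.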

Assay [3] deals with Rattus norvegicus. Description: Effect on gastric damage in rat assessed as induction of gastric ulcer at 10 mg/kg, po after 5 hrs. It counts as functional, organism-based. Also noted: dose 10 mg/kg. The settings on record: Stomach. The method, boiled down: as §1
Assay [4] deals with T2, Prostaglandin G/H synthase 1 (Ovis aries, UniProt P05979).
T2 sequence (P05979 whole entry): T1 sequence (whole entry)
Description: Inhibition of ovine COX1. The method, boiled down: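 Colorimetric ovine COX inhibitor screening kit, run per the supplier's protocol. Each experiment was run at least twice and the mean was reported.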

The source made the active and inactive calls. No cut-off for these calls is given here.

`CCN(c1ccc(Cl)cc1)S(=O)(=O)c1ccc(N)cc1`: in assay [1], the inhibition worked out at 10%. In assay [1], `Cc1cccc(NS(=O)(=O)c2ccc(NS(C)(=O)=O)cc2)c1` gave an inhibition of 3%.

`Cc1ccc(NS(=O)(=O)c2ccc(NS(C)(=O)=O)cc2)cc1` came in with an inhibition in assay [1] of 12%. Molecule `Cc1ccc(NS(=O)(=O)c2ccc(N)cc2)cc1` registered an inhibition in assay [1] of 52%. In assay [1], `Nc1ccc(S(=O)(=O)Nc2cc(C(F)(F)F)cc(C(F)(F)F)c2)cc1` showed an inhibition of 30%. In the case of `Cc1cc(C)cc(NS(=O)(=O)c2ccc([N+](=O)[O-])cc2)c1`, in assay [1], the inhibition is 0%. For `COc1ccc(NS(=O)(=O)c2ccc(NS(C)(=O)=O)cc2)cc1`, the inhibition in assay [1] was 8%. `Nc1ccc(S(=O)(=O)Nc2ccccc2)cc1` gave an inhibition in assay [1] of 0%. Regarding `CCCN(c1ccc(Cl)cc1)S(=O)(=O)c1ccc(N)cc1`, the inhibition in assay [1] was 0%. Still for that read-out and setting: with `Nc1ccc(S(=O)(=O)Nc2ccccc2Cl)cc1` the figure was 53%.

Take `CN(c1ccc(F)cc1)S(=O)(=O)c1ccc(N)cc1`: the inhibition in assay [1] was determined as 0%. For the molecule `CC(=O)Oc1ccccc1C(=O)O`, the result in assay [2] was Active. With `O=C(O)c1ccc(S(=O)(=O)Nc2ccc(C(F)(F)F)cc2)cc1`, the inhibition in assay [1] worked out at 0%. Molecule `Cc1ccccc1NS(=O)(=O)c1ccc([N+](=O)[O-])cc1` returned an inhibition in assay [1] of 0%. As to `Nc1ccc(NS(=O)(=O)c2ccc(Cl)cc2)cc1`, in assay [1], the inhibition came to 3%. Still for that read-out and setting: as for `Cc1cccc(NS(=O)(=O)c2ccc(C(=O)O)cc2)c1`, the figure is 0%; as for `Nc1ccc(S(=O)(=O)Nc2ccc(C(F)(F)F)cc2)cc1`, 14%; as for `O=C(O)c1ccc(S(=O)(=O)Nc2ccccc2)cc1`, 11%. For `COc1ccc2c(c1)c(CC(=O)O)c(C)n2C(=O)c1ccc(Cl)cc1`, in assay [3], the outcome was Active. `Cc1ccc(N(C)S(=O)(=O)c2ccc(N)cc2)cc1` yielded an inhibition in assay [1] of 21%. Still for that read-out and setting: with `Cc1ccccc1NS(=O)(=O)c1ccc(NS(C)(=O)=O)cc1` the figure was 0%. `O=[N+]([O-])c1ccc(S(=O)(=O)Nc2ccc(Cl)cc2)cc1` came in with an inhibition in assay [1] of 6%.

As for `Nc1ccc(S(=O)(=O)Nc2ccc(Cl)cc2)cc1`, the inhibition in assay [1] is 70%. Besides, the IC50 in assay [4] was 12 µM. In assay [1], `Nc1ccc(S(=O)(=O)Nc2ccc(Cl)cc2Cl)cc1` displayed an inhibition of 6%.

Turning to `CS(=O)(=O)Nc1ccc(S(=O)(=O)Nc2ccc(Cl)cc2)cc1`, the inhibition in assay [1] was determined as 11%.

On to `COc1ccc(N(C)S(=O)(=O)c2ccc(N)cc2)cc1`, for which the inhibition in assay [1] was found to be 6%. As for `CN(c1ccc(Cl)cc1)S(=O)(=O)c1cccc(N)c1`, the inhibition in assay [1] worked out at 39%. `O=[N+]([O-])c1ccc(S(=O)(=O)Nc2ccc(C(F)(F)F)cc2)cc1` yielded an inhibition in assay [1] of 1%. On the same count and under the same terms, as for `Cc1cccc(NS(=O)(=O)c2ccc(N)cc2)c1`, the figure is 8%; as for `Nc1ccc(S(=O)(=O)Nc2ccc(I)cc2)cc1`, 18%.

As for `Cc1ccc(NS(=O)(=O)c2ccc([N+](=O)[O-])cc2)cc1`, the inhibition in assay [1] came to 44%. Regarding `COc1cc(N)ccc1N(C)S(=O)(=O)c1ccc(Cl)cc1`, the inhibition in assay [1] is 73%. 20 µM corresponded to half-maximal inhibition in assay [4] (IC50). For the molecule `CS(=O)(=O)Nc1ccc(S(=O)(=O)Nc2ccc(C(F)(F)F)cc2)cc1`, in assay [1], the inhibition was found to be 8%.

`CN(c1ccc(I)cc1)S(=O)(=O)c1ccc(N)cc1` registered an inhibition in assay [1] of 18%. For the molecule `O=C(O)c1ccc(S(=O)(=O)Nc2cc(C(F)(F)F)cc(C(F)(F)F)c2)cc1`, in assay [1], the inhibition is 25%. Still for that read-out and setting: with `COc1ccc(NS(=O)(=O)c2ccc(C(=O)O)cc2)cc1` the figure was 3%.

`Nc1ccc(NS(=O)(=O)c2ccc(Cl)cc2)c(C(F)(F)F)c1`: the inhibition in assay [1] was 7%. For `CS(=O)(=O)Nc1ccc(S(=O)(=O)Nc2ccccc2)cc1`, in assay [1], the inhibition amounted to 0%. Same read-out and setting: as for `Cc1cc(C)cc(NS(=O)(=O)c2ccc(NS(C)(=O)=O)cc2)c1`, the figure is 0%; as for `COc1cc(N)ccc1NS(=O)(=O)c1ccc(Cl)cc1`, 1%. In turn, `COc1ccc(NS(=O)(=O)c2ccc([N+](=O)[O-])cc2)cc1` yielded an inhibition in assay [1] of 0%. In assay [1], `CN(c1ccc(N)cc1)S(=O)(=O)c1ccc(Cl)cc1` had an inhibition of 68%. Also, in assay [4], it took 9.2 µM to reach half-maximal inhibition (IC50). `O=[N+]([O-])c1ccc(S(=O)(=O)Nc2ccccc2)cc1` yielded an inhibition in assay [1] of 0%. `CN(c1ccccc1)S(=O)(=O)c1ccc(N)cc1` showed an inhibition in assay [1] of 48%.

`Nc1ccc(S(=O)(=O)Nc2cccc(Cl)c2)cc1`: the inhibition in assay [1] was 18%.

In assay [1], `Cc1cc(C)cc(NS(=O)(=O)c2ccc(N)cc2)c1` came in with an inhibition of 13%. Consider `Cc1ccccc1NS(=O)(=O)c1ccc(C(=O)O)cc1`, for which the inhibition in assay [1] was 21%.

`CN(c1ccc(C(F)(F)F)cc1)S(=O)(=O)c1ccc(N)cc1` came in with an inhibition in assay [1] of 9%. In turn, `CN(c1ccc(Br)cc1)S(=O)(=O)c1ccc(N)cc1` displayed an inhibition in assay [1] of 21%. In the case of `Nc1ccc(S(=O)(=O)Nc2ccc(F)cc2)cc1`, the inhibition in assay [1] was determined as 15%. On the same count and under the same terms, as for `Nc1ccc(S(=O)(=O)Nc2ccc(Br)cc2)cc1`, the figure is 23%; as for `O=[N+]([O-])c1ccc(S(=O)(=O)Nc2cc(C(F)(F)F)cc(C(F)(F)F)c2)cc1`, 19%.

In the case of `CN(c1ccc(Cl)cc1)S(=O)(=O)c1ccc(N)cc1`, the inhibition in assay [1] was 78%. The molecule also had an IC50 in assay [4] of 3.2 µM. As to `Cc1cccc(NS(=O)(=O)c2ccc([N+](=O)[O-])cc2)c1`, the inhibition in assay [1] is 3%. In assay [1], `Cc1cc(N)ccc1N(C)S(=O)(=O)c1ccc(Cl)cc1` came in with an inhibition of 77%. Moreover, in assay [4], half-maximal inhibition (IC50) required 26 µM. In turn, `Cc1ccccc1NS(=O)(=O)c1ccc(N)cc1` gave an inhibition in assay [1] of 5%.

As to `Cc1cc(N)ccc1NS(=O)(=O)c1ccc(Cl)cc1`, the inhibition in assay [1] stood at 7%.

`CS(=O)(=O)Nc1ccc(S(=O)(=O)Nc2cc(C(F)(F)F)cc(C(F)(F)F)c2)cc1`: the inhibition in assay [1] worked out at 0%.

In general, inhibition refers to the percentage by which the read-out fell short of the control. Low values mean a weak effect, high ones a strong effect. Broadly, the IC50 is the concentration that gives 50% inhibition. The low end stands for greater potency, the high end for weaker potency.

Source of the values: ChEMBL document CHEMBL1144540, “Analgesic agents without gastric damage: design and synthesis of structurally simple benzenesulfonanilide-type cyclooxygenase-1-selective inhibitors” (Bioorg Med Chem, 2007).
